PMC9099131 (Clinical and Translational Science, 2022)
In brackets after ≈: the same amount, converted by molar mass.

What was measured:
[1] = Single-dose plasma pharmacokinetics of trazpiroben alone and with esomeprazole; format: in vivo, human (healthy adults); conditions: for AUC∞, Geometric LSM / Cmax, Geometric LSM: ANOVA
Procedure, shortened: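 Healthy adults dosed orally with 25 mg on day 1; after a 4-day washout, the proton pump inhibitor was given at 40 mg once daily on days 8–12, with 25 mg co-dosed 1 h after it on day 11 following a ≥10 h fast. Plasma was sampled predose to 48 h and assayed by validated LC-MS/MS (0.05–50.00 ng/ml), with BLQ values set to zero. Noncompartmental parameters were derived, and ln AUC∞/Cmax were analysed by ANOVA (treatment fixed, participant random).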

[2] = ref data on file, cited from earlier work
[3] = trazpiroben 25 mg alone, N = 12
[4] = trazpiroben 25 mg and esomeprazole 40 mg, N = 12
[5] = plasma, single oral dose trazpiroben 25 mg alone, N = 12
[6] = single dose alone or in the presence of esomeprazole
[7] = single oral dose trazpiroben 25 mg alone, N = 12
[8] = single oral dose trazpiroben 25 mg with esomeprazole 40 mg once daily, N = 12
[9] = trazpiroben 25 mg with esomeprazole 40 mg vs alone
[10] = single oral dose of trazpiroben 25 mg alone on day 1

Q: With `O=C(O)c1cccc(CN2CN(C3CCCCC3)C3(CCN(CCCC(=O)c4ccccc4)CC3)C2=O)c1` [Trazpiroben] as the molecule, how does the “AUC∞, Geometric LSM” value [1, 3] read?
A: 44.03 ng·h/mL

Q: And the “Cmax, Geometric LSM” value [1, 3]?
A: 19.76 ng/mL

Q: And the “AUC∞, Geometric LSM” value [1, 4]?
A: 38.85 ng·h/mL

Q: What about the “Cmax, Geometric LSM” value [1, 4] of the same molecule?
A: 17.24 ng/mL

Q: What about the “AUC∞, Geo. mean (CV%)” value [1, 5] of the same molecule?
A: 44.03 (27.50) ng h/ml

Q: What about the “Cmax, Geo. mean (CV%)” value [1, 5] of the same molecule?
A: 19.76 (36.50) ng/ml

Q: What about the “Tmax, Median (min, max)” value [1, 5] of the same molecule?
A: 1.00 (0.50, 1.53) h

Q: And the “t1/2, Mean (±SD)” value [1, 5]?
A: 6.21 ± 3.96 h

Q: And the “approximate half-life of biphasic decline” value [1, 6]?
A: 6 to 7 h

Q: What about the “time postdose at which mean plasma concentration peaked” value [1, 6] of the same molecule?
A: around 1 h

Q: And the “CL/F, Geo. mean (CV%)” value [1, 7]?
A: 567.90 (27.50) L/h

Q: And the “Vz/F, Geo. mean (CV%)” value [1, 7]?
A: 4137.00 (77.80) L

Q: And the “CL/F, Geo. mean (CV%)” value [1, 8]?
A: 643.50 (31.10) L/h

Q: And the “Vz/F, Geo. mean (CV%)” value [1, 8]?
A: 4716.00 (102.00) L

Q: What about the “GMR for plasma AUC∞ lower following co-administration versus trazpiroben alone” value [1, 9] of the same molecule?
A: 11.8%

Q: And the “GMR for plasma Cmax lower following co-administration versus trazpiroben alone” value [1, 9]?
A: 12.8%

Q: What about the “vital sign and ECG parameters” value (following both treatments) of the same molecule?
A: no clinically meaningful changes

Q: What about the tolerability (healthy adults, administration alone and alongside esomeprazole) of the same molecule?
A: well‐tolerated

Q: And the “CNS or cardiovascular safety concerns” value (single agent or co-administered with esomeprazole)?
A: no CNS or cardiovascular safety concerns were observed

Q: What about the “Number of participants with treatment‐emergent AEs” value [10] of the same molecule?
A: 2 (17) n (%)

Q: What about the “Participants reporting AEs: Folliculitis” value [10] of the same molecule?
A: 0 (0) n (%)

Q: What about the “Participants reporting AEs: General disorders and administration site conditions” value [10] of the same molecule?
A: 0 (0) n (%)

Q: What about the “Participants reporting AEs: Headache” value [10] of the same molecule?
A: 1 (8) n (%)

Q: What about the “Participants reporting AEs: Infections and infestations” value [10] of the same molecule?
A: 0 (0) n (%)

Q: And the “Participants reporting AEs: Influenza‐like illness” value [10]?
A: 0 (0) n (%)

Q: What about the “Participants reporting AEs: Menstruation delayed” value [10] of the same molecule?
A: 0 (0) n (%)

Q: What about the “Participants reporting AEs: Nervous system disorders” value [10] of the same molecule?
A: 1 (8) n (%)

Q: What about the “Participants reporting AEs: Oropharyngeal pain” value [10] of the same molecule?
A: 0 (0) n (%)

Q: And the “Participants reporting AEs: Reproductive system and breast disorders” value [10]?
A: 0 (0) n (%)

Q: What about the “Participants reporting AEs: Respiratory, thoracic, and mediastinal disorders” value [10] of the same molecule?
A: 1 (8) n (%)

Q: What about the “Participants reporting AEs: Throat irritation” value [10] of the same molecule?
A: 1 (8) n (%)

Q: What about the “Participants reporting AEs: Vessel puncture site pain” value [10] of the same molecule?
A: 0 (0) n (%)

Q: What about the “Participants reporting AEs: Vessel puncture site reaction” value [10] of the same molecule?
A: 0 (0) n (%)

Q: What about the “deaths, serious AEs, discontinuations due to AEs” value (whole study, 12 participants) of the same molecule?
A: No deaths, serious AEs, or discontinuations due to AEs were reported

Q: What about the mean solubility ([2]; pH 1.15) of the same molecule?
A: 1210 µg/mL

Q: And the solubility ([2]; pH 6.97)?
A: 50 µg/mL (≈ 96.6 µM)
